The record followed here is ChEMBL document CHEMBL3797076, “5-HT2 receptor affinity, docking studies and pharmacological evaluation of a series of 1,3-disubstituted thiourea derivatives” (Eur J Med Chem, 2016).

Data set [1] relates to Mus musculus. In words: Antinociceptive activity in Albino Swiss mouse assessed as inhibition of acetic acid-induced writhing response at 0.1 ED50, ip administered 60 mins prior to test measured for 10 mins. The format is functional, organism-based. The essentials:
(§1)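 Male Albino Swiss mice, i.p. dosing in 0.5% methylcellulose 60 min beforehand; 0.6% acetic acid injected i.p., writhing episodes counted for 10 min beginning 5 min after acid. Mean ± SEM; one-way ANOVA with Dunnett's test vs control.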
In general terms: An intraperitoneal irritant provokes the stretching counted in writhing tests.

For data set [2], the system named is Mus musculus. In words: Decrease in body temperature in Albino Swiss mouse at 0.1 ED50, ip administered 60 mins before test measured 30 to 120 mins post dose. The format is functional, organism-based. The gist of the method:
(§2)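 Normothermic male Albino Swiss mice; rectal temperature by thermistor thermometer. Baseline taken as mean of readings at 60 and 30 min before dosing; i.p. dose (0.1 ED50, 0.5% methylcellulose vehicle) then readings at 30, 60, 90, 120 min (to 180 min for some). Change = final minus initial; Bonferroni post hoc test.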

Data set [3] concerns the target 5-hydroxytryptamine receptor 2A (Rattus norvegicus, UniProt P14842). Put plainly: Displacement of [3H]ketanserin from 5HT2A receptor in Sprague-Dawley rat brain cortex incubated for 15 mins. The essentials: (§3)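 Rat frontal cortex homogenized in 50 mM Tris-HCl, 0.5 mM EDTA, 10 mM MgCl2, pH 7.4, washed, resuspended with 0.1% ascorbate and pargyline. Triplicates: 5-HT2A used 0.4 nM [3H]ketanserin, cinanserin for nonspecific binding; 5-HT2C used 1 nM [3H]mesulergine, mianserin nonspecific, 100 nM spiperone added. 15 min at 37 C, glass-fiber filtration.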
On the technique in general: Loss of bound radioactivity is the signal in a displacement assay; it reports binding, not function.

Data set [4] has as its system Mus musculus. In words: Toxicity in ip dosed Albino Swiss mouse assessed as loss of righting reflex administered 60 mins before test measured up to 48 hrs. It counts as organism-based. Conditions: in vivo. The gist of the method: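 Acute toxicity in male Albino Swiss mice by Litchfield-Wilcoxon method: ED50 for loss of righting reflex after i.p. dosing, observed at 15, 30, 60, 180 min and 24, 48 h.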

The target of data set [5] is T1, 5-hydroxytryptamine receptor 2C (Rattus norvegicus, UniProt P08909).
T1 sequence (P08909 whole entry): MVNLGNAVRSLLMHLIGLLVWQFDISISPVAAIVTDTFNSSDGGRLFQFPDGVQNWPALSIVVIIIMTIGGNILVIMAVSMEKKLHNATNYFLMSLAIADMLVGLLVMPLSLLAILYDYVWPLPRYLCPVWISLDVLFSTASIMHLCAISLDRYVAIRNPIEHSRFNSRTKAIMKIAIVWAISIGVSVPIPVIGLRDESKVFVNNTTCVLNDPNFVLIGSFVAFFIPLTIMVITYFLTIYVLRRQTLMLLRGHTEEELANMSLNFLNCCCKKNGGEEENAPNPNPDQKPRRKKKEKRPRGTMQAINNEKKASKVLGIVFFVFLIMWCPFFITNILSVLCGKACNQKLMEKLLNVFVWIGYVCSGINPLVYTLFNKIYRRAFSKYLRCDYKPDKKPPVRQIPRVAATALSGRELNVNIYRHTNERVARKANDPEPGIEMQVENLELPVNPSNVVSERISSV
Put plainly: Displacement of [3H]mesulergine from 5HT2C receptor in Sprague-Dawley rat brain cortex incubated for 15 mins. The gist of the method: as §3

In data set [6] the test system is Mus musculus. Put plainly: Antinociceptive activity in Albino Swiss mouse assessed as inhibition of acetic acid-induced writhing response at 0.025 to 0.05 ED50, ip administered 60 mins prior to test measured for 10 mins. The format is functional, organism-based. The gist of the method:
as §1

For data set [7], the system named is Mus musculus. In words: Antinociceptive activity in Albino Swiss mouse assessed as inhibition of acetic acid-induced writhing response at 0.05 ED50, ip administered 60 mins prior to test measured for 10 mins in presence of opioid receptor antagonist naloxone. The format is functional, organism-based.
Data set [8] deals with Mus musculus. Put plainly: Toxicity in Albino Swiss mouse assessed as inhibition of spontaneous locomotor activity at 0.1 ED50, ip administered 60 mins before test measured for 30 mins by photoresistor actometer analysis. The format is organism-based. Conditions: in vivo, 0.5 h. The gist of the method: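 Spontaneous locomotion of single male Albino Swiss mice recorded in two-beam photoresistor actometers as beam crossings for 30 min, beginning 60 min after i.p. compound (suspension in 0.5% methylcellulose).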

Data set [9] relates to Mus musculus. Put plainly: Neurotoxicity in Albino Swiss mouse assessed as impairment in motor coordination at 0.0125 to 0.1 ED50, ip after 60 mins by chimney test. Particulars: in vivo, 1 h. The format is toxicity, organism-based.
In data set [10] the test system is Mus musculus. Put plainly: Anticonvulsant activity in Albino Swiss mouse assessed as protection against pentetrazol-induced clonic seizure at 0.1 ED50, ip administered 60 mins prior to test relative to untreated control. The format is functional. The gist of the method: (§4)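 Male Albino Swiss mice (18-30 g); compound given i.p. as suspension in 0.5% methylcellulose 60 min before test; pentylenetetrazole 110 mg/kg s.c. Scored as number of mice with clonic seizures, tonic convulsions and deaths per animals tested; Fisher's exact test vs solvent control.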

Data set [11] concerns Mus musculus. In words: Inhibition of 5-HTP-induced head twitch response in Albino Swiss mouse at 0.1 ED50, ip administered 60 mins before 5-HTP injection relative to untreated control. The format is functional. The gist of the method:
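Male Albino Swiss mice given compound i.p. (0.1 ED50, 0.5% methylcellulose) 60 min before the test; L-5-HTP 230 mg/kg i.p. injected immediately before. Head twitches counted; mean ± SEM, Dunnett's test vs control.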

Data set [12] concerns Mus musculus. Put plainly: Inhibition of amphetamine-induced hyperlocomotion in Albino Swiss mouse at 0.1 ED50, ip administered 60 mins prior to test measured for 30 mins by photoresistor actometer analysis. It counts as functional. The gist of the method:
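Single male Albino Swiss mice; compound i.p. 60 min and amphetamine 5 mg/kg s.c. 30 min before test. Photoresistor actometers (circular cage, two light beams) counted beam crossings over 30 min; mean ± SEM, Dunnett's test vs control.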

The test system of data set [13] is Mus musculus. In words: Neurotoxicity in Albino Swiss mouse assessed as impairment in motor coordination at 0.0125 to 0.1 ED50, ip after 60 mins by rotarod test. It counts as toxicity, organism-based. Conditions: in vivo, 1 h.
Data set [14] deals with Mus musculus. Put plainly: Neurotoxicity in Albino Swiss mouse assessed as induction of myorelaxation at 0.0125 to 0.1 ED50, ip after 60 mins by chimney test. It counts as toxicity, organism-based. Particulars: in vivo, 1 h.
The test system of data set [15] is Mus musculus. Put plainly: Neurotoxicity in Albino Swiss mouse assessed as induction of myorelaxation at 0.0125 to 0.1 ED50, ip after 60 mins by rotarod test. The format is toxicity, organism-based. Particulars: in vivo, 1 h. (In general: The rotarod test checks motor coordination on a turning rod.)
Data set [16] deals with Mus musculus. In words: Inhibition of (+/-)DOI-induced head twitch response in ip dosed Albino Swiss mouse administered 60 mins before (+/-)DOI injection measured for 20 mins. The format is functional, organism-based. The gist of the method: (§5)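 Male Albino Swiss mice; compounds suspended in 0.5% methylcellulose, injected i.p. 60 min before (±)DOI 2.5 mg/kg i.p.; head twitches counted over 20 min. Mean ± SEM, percent reduction versus DOI-treated group; one-way ANOVA with Bonferroni post hoc test.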

In data set [17] the test system is Mus musculus. Put plainly: Increase in body temperature in Albino Swiss mouse at 0.1 ED50, ip administered 60 mins before test measured 30 to 180 mins post dose. It counts as functional, organism-based. The gist of the method: as §2
The subject of data set [18] is Mus musculus. Put plainly: Inhibition of (+/-)DOI-induced head twitch response in Albino Swiss mouse at 28.6 mg/kg, ip administered 60 mins before (+/-)DOI injection measured for 20 mins relative to untreated control. The format is functional. The essentials: as §5
The test system of data set [19] is Mus musculus. Put plainly: Inhibition of 5-HTP-induced head twitch response in ddY mouse at >=1 mg/kg, po administered 1 hr before 5-HTP injection measured after 30 mins relative to untreated control. It counts as functional.
Data set [20] deals with Mus musculus. In words: Inhibition of (+/-)DOI-induced head twitch response in Albino Swiss mouse at 5 mg/kg, ip administered 60 mins before (+/-)DOI injection measured for 20 mins relative to untreated control. It counts as functional. The gist of the method: as §5
Data set [21] concerns Mus musculus. Put plainly: Inhibition of (+/-)DOI-induced head twitch response in Albino Swiss mouse at 73.1 mg/kg, ip administered 60 mins before (+/-)DOI injection measured for 20 mins relative to untreated control. It counts as functional. The essentials:
as §5

Data set [22] relates to Mus musculus. In words: Anticonvulsant activity in Albino Swiss mouse assessed as protection against pentetrazol-induced tonic seizure at 0.1 ED50, ip administered 60 mins prior to test relative to untreated control. It counts as functional. The essentials: as §4
In data set [23] the test system is Mus musculus. In words: Protection against pentetrazol-induced mortality in Albino Swiss mouse at 0.1 ED50, ip administered 60 mins prior to test relative to untreated control. The format is functional. The essentials:
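Male Albino Swiss mice (18–30 g). Compound given i.p. as suspension in 0.5% methylcellulose (10 mL/kg), 60 min before test; controls got vehicle. Dose expressed as fraction of ED50 (loss of righting reflex within 48 h). Convulsions induced by pentylenetetrazole 110 mg/kg s.c.; dead animals counted per group (n=10; control n=16). Significance vs control by Fisher's exact test.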

For data set [24], the system named is Mus musculus. In words: Inhibition of (+/-)DOI-induced head twitch response in Albino Swiss mouse at 36.55 mg/kg, ip administered 60 mins before (+/-)DOI injection measured for 20 mins relative to untreated control. It counts as functional. The gist of the method:
as §5

Data set [25] concerns Mus musculus. In words: Effect on body temperature in Albino Swiss mouse at 0.1 ED50, ip administered 60 mins before test measured 30 to 180 mins post dose. It counts as functional, organism-based. The essentials:
as §2

SMILES strings stand for the structures. Active and inactive are the calls of the source. The rule behind the calls is not given here.

Chain of 5-hydroxytryptamine receptor 2A (P14842 whole entry): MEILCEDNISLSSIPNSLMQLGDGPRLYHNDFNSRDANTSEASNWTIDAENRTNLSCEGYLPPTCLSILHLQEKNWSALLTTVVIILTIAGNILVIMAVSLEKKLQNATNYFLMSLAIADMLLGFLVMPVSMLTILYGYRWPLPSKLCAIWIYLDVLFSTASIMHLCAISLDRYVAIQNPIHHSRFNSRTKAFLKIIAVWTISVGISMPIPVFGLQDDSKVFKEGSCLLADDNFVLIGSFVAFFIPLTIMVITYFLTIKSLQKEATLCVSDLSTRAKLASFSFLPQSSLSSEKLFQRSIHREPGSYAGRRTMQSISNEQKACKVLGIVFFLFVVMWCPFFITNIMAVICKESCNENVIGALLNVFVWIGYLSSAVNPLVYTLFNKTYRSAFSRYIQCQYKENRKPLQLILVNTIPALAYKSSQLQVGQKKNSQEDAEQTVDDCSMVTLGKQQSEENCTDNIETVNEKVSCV

What is called Ki is a dissociation constant, usually derived from enzyme kinetics or from competition with a known ligand. Low values mean higher affinity, high ones lower affinity. For orientation: ED50 means the dose that gives a 50% effect, or the effect in half of the subjects. Turning to `CC(NC(=S)Nc1ccc(Cl)c([N+](=O)[O-])c1)c1ccccc1` (stereo unspecified), the inhibition result in the data set on Mus musculus [1], with Mus musculus [6] and with Mus musculus [7] was “Active” throughout. In the data set with Mus musculus [2], the result was Active. The inhibition constant (Ki) is greater than 10000 nM in [3] and greater than 10 µM in data set [5]. For the same compound, the ED50 in the data set with Mus musculus [4] turned out to be 1031.3 mg/kg. The Activity entry in the data set on Mus musculus [8], in the data set with Mus musculus [9], with Mus musculus [13], in the data set with Mus musculus [14] and in the data set on Mus musculus [15] was “Non-toxic” throughout. The result in the data set with Mus musculus [10] was inactive. Besides, the “inhibition (INH)” value in the data set with Mus musculus [11] is reported as 89%. Besides, in the data set on Mus musculus [12], the inhibition entry is “inactive”.
One may read the inhibition in vivo as the percentage by which the read-out fell short of the control. With `Fc1ccc(NC(=S)Nc2cccc(C(F)(F)F)c2)cc1Cl`, the inhibition entry with Mus musculus [16] was “Dose-dependent effect”. Also, the result in the data set with Mus musculus [17] was Active. Besides, the Ki is 0.043 nM in data set [3] and greater than 10 µM in data set [5]. Further, the ED50 with Mus musculus [4] was 286.2 mg/kg. Also, the Activity entry in the data set on Mus musculus [8], in the data set with Mus musculus [9], in the data set on Mus musculus [13], in the data set on Mus musculus [14] and in the data set with Mus musculus [15] was “Non-toxic” throughout. In the data set on Mus musculus [18], testing at 28.6 mg/kg gave an inhibition in vivo of 51.6%. For the same compound, the outcome in the data set on Mus musculus [10] was inactive. For the same compound, the inhibition entry in the data set with Mus musculus [11] is “inactive”. In addition, the “inhibition (INH)” value in the data set with Mus musculus [12] amounted to 47.3%.
Turning to `O=C(c1ccc(F)cc1)C1CCN(CCn2c(=O)[nH]c3ccccc3c2=O)CC1` [KETANSERIN], the “inhibition (INH)” value with Mus musculus [19] is recorded as greater than 80%. This compound displayed an inhibition in vivo at 5 mg/kg in the data set on Mus musculus [20] of 100%.
As to `FC(F)(F)c1cccc(NC(S)=NCc2ccccc2)c1`, the inhibition in vivo at 73.1 mg/kg with Mus musculus [21] was 72.2%. Also, the inhibition result with Mus musculus [1], in the data set with Mus musculus [6], with Mus musculus [7] and with Mus musculus [12] was “Active” each time. For the same compound, the inhibition entry in the data set on Mus musculus [16] was “Dose-dependent effect”. Moreover, the results for the inhibition constant (Ki) in data set [3] and in data set [5] were 0.6 nM and greater than 10 µM, respectively. Moreover, the Activity is given as 46.66% in the data set on Mus musculus [22]; “Non-toxic” in the data set on Mus musculus [8]; “Non-toxic” with Mus musculus [9]; 40% with Mus musculus [10]; “Non-toxic” with Mus musculus [13]; “Non-toxic” in the data set on Mus musculus [14]. For the same compound, the Activity result in the data set with Mus musculus [15] is on record as “Non-toxic”. The result in the data set with Mus musculus [23] was Active. Also, the ED50 in the data set on Mus musculus [4] was 731.3 mg/kg. In the data set with Mus musculus [24], this compound returned an inhibition in vivo at 36.55 mg/kg of 69.4%. Moreover, in the data set with Mus musculus [25], the result was inactive. The “inhibition (INH)” value with Mus musculus [11] came out at 73.3%.
